dFosB activator = activators of mouse delta FosB homodimer. P13346. purified delta FosB, TAMRA-CDK5 oligo fluorescence polarization; percent of positive-control signal above neutral wells. activation, % at 25 µM. AID 493131. hit rate 0.99% among 340,000;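 active = mean activation above about 17%, with every replicate also reaching it, limit read from the data, passing the limit was not always enough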
Target sequence (P13346 whole entry, looked up): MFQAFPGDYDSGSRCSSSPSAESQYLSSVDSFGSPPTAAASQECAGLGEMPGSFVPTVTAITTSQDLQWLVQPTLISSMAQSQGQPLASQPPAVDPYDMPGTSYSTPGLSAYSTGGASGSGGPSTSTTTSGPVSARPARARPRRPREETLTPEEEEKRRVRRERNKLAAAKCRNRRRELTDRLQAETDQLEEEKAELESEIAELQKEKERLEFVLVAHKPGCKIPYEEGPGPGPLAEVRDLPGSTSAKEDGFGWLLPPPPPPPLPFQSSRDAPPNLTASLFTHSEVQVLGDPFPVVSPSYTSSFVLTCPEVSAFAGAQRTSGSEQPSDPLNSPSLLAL
rRNA inh HTS = selective bacterial rRNA inhibition in E. coli. E. coli WT GFP vs humanized-ribosome RFP mutants, fluorescence, 24 h; stronger effect = lower value; DMSO median 0, no signal -100. GFP signal change (wild-type ribosome), % (no concentration beside the values). hit rate 1.6% among 350,000. AID 720706;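 active = significant combined selectivity score with lowered wild-type GFP, culture density cut under 30%, mutant RFP and density less affected; inactive = any of these conditions unmet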
XiGFP reactiv = X-chromosome reactivation activator; XiGFP mouse fibroblasts, % GFP-positive cells imaging, 3 d; cells co-treated with 5-aza-dC sensitizer; scaled so ellipticine positive control = 100%; activation, % at 7.58 µM; hit rate 0.055% among 360,000; AID 743238;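 active = mean normalized replicate activation at least 10% and every replicate at or above 10%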
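Assay system – SV40-immortalized XiGFP fibroblast cells, line 68-5-11 · Buffer or medium – DMEM supplemented with 5-aza-dC as sensitizing agent · Dosing – one concentration, pinned · Benchmarks – positive control ellipticine, 6 µM final · Times – 3 days compound exposure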
PvdQ acylase = P. aeruginosa PvdQ acylase inhibition; hit rate 0.063% among 340,000; AID 488965; purified PvdQ acylase, fluorescence plate reader; inhibition, % at 10 µM; in the data active = inhibition above about 30%, passing the limit was not always enough
SR-BI DiI-HDL act = activators of SR-BI mediated HDL lipid uptake; CHO ldlA[mSR-BI] cells, DiI-HDL uptake fluorescence, 3 h; 100 = double the neutral-control signal; activation, % at 12.5 µM; hit rate 0.096% among 320,000; AID 504775;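 active = mean replicate activation of at least 60% and every replicate at or above 60%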
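Test system: SR-BI-overexpressing, LDLR-lacking CHO cells; Also added: labelled HDL, 10 µg/mL; Measured by: bottom-read cell fluorescence after medium removal, ex 550/em 595 nm; Timing: 3 h uptake period with compound, 37 °C; Buffer or medium: F12, 0.5% BSA, 25 mM HEPES; Doses: single compound concentration, delivered by pin transfer.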
SR-BI DiI inh = inhibitors of mouse SR-BI mediated HDL lipid uptake; hit rate 0.96% among 320,000; inhibition, % at 12.5 µM; ldlA[mSR-BI] CHO cells, DiI-HDL uptake fluorescence, 3 h; Q61009;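 active = mean replicate inhibition of at least 70% and a set share of replicates each scoring 70 or more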
Hits are given with their value. Rows were chosen to be rich in hits. Some 2.6% of all compounds tested hit in one or more screens of this group.

Results for CCCCCc1ccc(-c2ccc(/C=C/C(N)=O)cc2)nc1 ?
dFosB activator: inactive; XiGFP reactiv: inactive; PvdQ acylase: inactive; SR-BI DiI-HDL act: inactive; SR-BI DiI inh: inactive

Results for O=C(Nc1cccn2ncnc12)c1cccc(C(F)(F)F)c1 ?
dFosB activator: inactive; rRNA inh HTS: inactive; XiGFP reactiv: inactive; PvdQ acylase: inactive; SR-BI DiI-HDL act: inactive; SR-BI DiI inh: inactive

Results for COc1ccc(N2CCN(C(=O)CCc3c[nH]c4ccccc34)CC2)cc1 ?
dFosB activator: inactive; rRNA inh HTS: inactive; XiGFP reactiv: inactive; PvdQ acylase: inactive; SR-BI DiI-HDL act: inactive; SR-BI DiI inh: inactive

What do the screens show for `CN1C(=O)c2cc(NC(=O)c3cccc(F)c3)ccc2OC[C@@H]2O[C@H](CC(=O)NCC3CCCCC3)CC[C@H]21`?
rRNA inh HTS: inactive; XiGFP reactiv: inactive

Results for COc1ccc(N2CCN(C(=O)c3ccc(Br)o3)CC2)cc1 ?
dFosB activator: inactive; rRNA inh HTS: inactive; XiGFP reactiv: inactive; PvdQ acylase: 42.5; SR-BI DiI-HDL act: inactive; SR-BI DiI inh: inactive

What do the screens show for `Cc1cccc(-c2ccc([C@@H]3[C@H](CO)N4CCCCN(S(=O)(=O)c5cccc(C)c5)C[C@@H]34)cc2)c1`?
rRNA inh HTS: -27.7; XiGFP reactiv: inactive

What do the screens show for `CCOC(=O)C1=C(C)Nc2ccccc2N=C1NC(=O)c1cccc(S(=O)(=O)N(C)C)c1`?
dFosB activator: inactive; rRNA inh HTS: inactive; PvdQ acylase: inactive; SR-BI DiI-HDL act: inactive; SR-BI DiI inh: inactive

How did O=C(CCN1C(=O)/C(=C/c2ccccc2Cl)SC1=S)NC1C=CS(=O)(=O)C1 (stereo unspecified) do in these assays?
dFosB activator: 28; rRNA inh HTS: inactive; XiGFP reactiv: inactive; PvdQ acylase: inactive; SR-BI DiI-HDL act: inactive; SR-BI DiI inh: inactive

Results for O=[N+]([O-])c1ccc(/C=N/N2CCN(Cc3ccccc3)CC2)cc1 ?
dFosB activator: inactive; rRNA inh HTS: -16.0; XiGFP reactiv: inactive; PvdQ acylase: inactive; SR-BI DiI-HDL act: inactive; SR-BI DiI inh: inactive

How did Cc1nc(N2CCC(C)CC2)c2nnn(Cc3ccccc3)c2n1 do in these assays?
dFosB activator: inactive; PvdQ acylase: inactive; SR-BI DiI-HDL act: inactive; SR-BI DiI inh: 81.5

Results for COc1ccc2c(c1)[nH]c1c(=O)n(/N=C/c3ccc(OC)c(CN4CCCCC4)c3)cnc12 ?
dFosB activator: 74.0; rRNA inh HTS: inactive; XiGFP reactiv: inactive; PvdQ acylase: inactive; SR-BI DiI-HDL act: inactive; SR-BI DiI inh: inactive

How did CC(C)(C)C(=O)c1sc(Nc2ccccc2)nc1N do in these assays?
dFosB activator: inactive; rRNA inh HTS: -39.1; PvdQ acylase: inactive; SR-BI DiI-HDL act: inactive; SR-BI DiI inh: inactive

Results for Cc1cc(C)nc(NNC2=CC(=[N+]3CCCCC3)CC(C)(C)C2)n1 ?
dFosB activator: inactive; rRNA inh HTS: inactive; XiGFP reactiv: inactive; PvdQ acylase: inactive; SR-BI DiI-HDL act: inactive; SR-BI DiI inh: inactive

What do the screens show for `COc1ccc(Cl)cc1NC(=O)N1CCN(c2ccccc2OC)CC1`?
dFosB activator: inactive; rRNA inh HTS: -30.5; XiGFP reactiv: inactive; PvdQ acylase: inactive; SR-BI DiI-HDL act: inactive; SR-BI DiI inh: inactive

What do the screens show for `COc1ccc(OC)c2[nH]c(=O)c(CCNC(=O)c3ccc(S(=O)(=O)N4CCCC4)cc3)cc12`?
dFosB activator: inactive; PvdQ acylase: inactive; SR-BI DiI-HDL act: inactive; SR-BI DiI inh: inactive

What do the screens show for `COc1ccc(N2CCN(CC(=O)Nc3ccccc3C(=O)NCc3ccccc3)CC2)cc1`?
dFosB activator: inactive; rRNA inh HTS: -28.9; XiGFP reactiv: inactive; PvdQ acylase: inactive; SR-BI DiI inh: inactive

What do the screens show for `CN(C)C(=O)C[C@H]1C=C[C@@H](NC(=O)NC2CCCC2)[C@H](CO)O1`?
rRNA inh HTS: inactive; XiGFP reactiv: inactive

How did Cc1ccc(C)c(OCCC(=O)OCC(=O)NC(=O)NC2CCCCC2)c1 do in these assays?
dFosB activator: inactive; rRNA inh HTS: inactive; XiGFP reactiv: inactive; PvdQ acylase: inactive; SR-BI DiI-HDL act: inactive; SR-BI DiI inh: inactive

How did Cc1cc(C)c2c(c1)/C(=N/NC(=S)Nc1ccc(F)cc1)CCC2 do in these assays?
dFosB activator: 31.4; PvdQ acylase: inactive; SR-BI DiI-HDL act: inactive; SR-BI DiI inh: inactive

Source: PubChem (Broad Institute)
